# Screens deposited in PubChem by Broad Institute.
# RAD54 branch: RAD54 (human) branch migration inhibition; RAD54 Holliday junction branch migration, FAM/BHQ fluorescence; inhibition, % at 10.4 µM; actives 0.14% (n = 360,000); AID 602329;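 active = mean normalized replicate activity at least 40 and at least half of replicates scoring 40 or more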;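 also: 0% = median of neutral control wells and 100% = median of positive control wells; inhibitors cause a drop in the FAM fluorescence signal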
# CAL PDZ FP-1: blocks peptide binding to the human CAL PDZ domain; Q9HD26; purified CAL PDZ, TMR-peptide fluorescence polarization, 1 h; inhibition, % at 24.9 µM; actives 0.92% (n = 300,000); AID 602252;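 active = mean inhibition of at least 30% with at least half of replicates also reaching 30%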;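 also: 0% = DMSO neutral control and 100% = excess unlabeled competitor peptide PRC23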
# PDI inh: inhibitors of human protein disulfide isomerase | PDI insulin aggregation turbidity, A650, 90 min | inhibition, % at 10 µM | actives 0.052% (n = 350,000) | AID 588391;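 active = mean inhibition across replicates of 30% or more, whatever share of single replicates reach that level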
# Target sequence (P07237 whole entry, looked up): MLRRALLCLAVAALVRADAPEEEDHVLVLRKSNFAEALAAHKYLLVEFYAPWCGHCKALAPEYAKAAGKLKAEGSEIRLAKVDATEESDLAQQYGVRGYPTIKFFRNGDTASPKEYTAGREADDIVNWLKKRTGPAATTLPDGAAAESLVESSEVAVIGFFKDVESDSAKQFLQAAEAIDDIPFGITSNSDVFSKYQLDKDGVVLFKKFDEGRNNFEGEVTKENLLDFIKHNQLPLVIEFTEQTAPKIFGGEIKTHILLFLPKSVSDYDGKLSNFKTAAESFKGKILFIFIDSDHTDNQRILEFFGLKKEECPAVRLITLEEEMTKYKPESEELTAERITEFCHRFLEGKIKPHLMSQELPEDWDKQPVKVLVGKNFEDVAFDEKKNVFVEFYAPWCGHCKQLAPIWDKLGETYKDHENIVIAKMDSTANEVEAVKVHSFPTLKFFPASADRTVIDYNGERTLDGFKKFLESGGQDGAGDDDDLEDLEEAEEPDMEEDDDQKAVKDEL
# RAD52 inh: inhibitors of human RAD52 DNA annealing; recombinant RAD52 DNA annealing, FRET fluorescence; actives 0.46% (n = 360,000); P43351; inhibition, % at 18.7 µM;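 active = every replicate showing at least 50% inhibition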
# CAL PDZ FP-2: blocks peptide binding to human CAL PDZ domain; Q9HD26; purified CAL PDZ, TMR-peptide fluorescence polarization, 1 h; inhibition, % at 20 µM; actives 0.02% (n = 330,000);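 active = highest replicate inhibition of at least 40%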;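 also: plate controls were DMSO neutral control wells for no effect and unlabeled competitor peptide control wells for full effect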
#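 Test system: purified CerCALP PDZ construct; Compound dosing: one concentration, 20 µM compound; Also added: TMR-labelled reporter peptide T*-PRC34 bound in PDZ groove; Read-out: inhibition from polarization loss; Controls: unlabelled peptide and DMSO controls; Signal: FP readout, S and P plane fluorescence; Incubation: 1 h at RT.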
# ERp5 block: ERp5 (human) disulfide isomerase inhibition; Q15084; ERp5 insulin aggregation, absorbance 650 nm, 90 min; inhibition, % at 9.99 µM; actives 0.05% (n = 350,000); AID 651711;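 active = mean replicate inhibition above about 25%, with every replicate also reaching it, limit read from the data, passing the limit was not always enough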
# DNA binder FP: counter-screen for RAD52 inhibitors: DNA binding compounds; AID 652128; shares compounds with RAD52 inh; actives 8% (n = 1,000); Salmon sperm DNA/acridine orange FP displacement; AC50, µM;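 active = fitted half-maximal concentration for signal loss at or below twice the highest dose tested, in every separate run, actives reach about 64 µM in these data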
# Starred values were filed as active, the others as inactive; i = inactive; ? = inconclusive; nt = no result given. Hits are enriched below; roughly 1% of the tested compounds scored in any of these assays.
SMILES,RAD54 branch,CAL PDZ FP-1,PDI inh,RAD52 inh,CAL PDZ FP-2,ERp5 block,DNA binder FP
CCC[C@@H](CN1CCC[C@H]1CN1C(N)=NC[C@H]1CC(C)C)N1C[C@@H](Cc2ccccc2)N(CCc2ccc(Cl)c(Cl)c2)C1=N,17,-2,22,65*,-5,-13,i
COCCCNC(=O)c1cc2c(-c3cccc(OC)c3)nn(C)c2s1,12,4,-4,17,-8,0,nt
Cc1noc(C)c1NC(=O)Nc1ccc2c(c1)CC(=O)N([C@H](C)CO)C[C@H](C)[C@@H](CN(C)C(=O)Nc1ccc(C(F)(F)F)cc1)O2,8,nt,nt,-3,nt,-2,nt
O=C1/C(=C\c2ccccc2)CN(C(=O)CCN2CCCCC2)C/C1=C/c1ccccc1,nt,-2,1,55*,0,-9,i
OC(c1ccccc1)(c1ccccc1)C1CCN(CCCOc2ccc3c(c2)CCCC3)CC1,nt,nt,nt,51*,nt,2,i
CCN1CCN(CCCNC(=O)c2ccc(/C=C3/Sc4ccccc4N(Cc4ccccc4F)C3=O)cc2)CC1,54*,-9,-43,76*,-2,4,i
CCN(CC)CCCNC(=O)c1cc(Nc2ccc(OC)cc2OC)nc2ccccc12,-1,-3,-7,8,0,-2,i
COc1cc2c(cc1O)CC[n+]1cc3c(OC)c(OC)ccc3cc1-2,76*,-1,-2,81*,0,0,i
CCOc1cccc2sc(N(CCCN(C)C)C(=O)c3ccc(S(=O)(=O)N(CC)Cc4ccccc4)cc3)nc12,-4,-2,-64,65*,-2,9,i
Cc1c(N(C)S(=O)(=O)c2cc(C(=O)N3CCCC3)ccc2Cl)c(=O)n(-c2ccccc2)n1C,12,-1,-3,6,0,1,nt
Cc1ccc(S(=O)(=O)Nc2ccc3c(c2)CC(=O)N([C@@H](C)CO)C[C@H](C)[C@H](CN(C)Cc2ccc(-c4ccccc4)cc2)O3)cc1,-4,nt,nt,19,nt,-2,nt
O=C(COc1ccc(F)cc1Cl)Nc1cccc(S(=O)(=O)N2CCCCCC2)c1,-3,-1,-7,-9,-2,-10,nt
CC(C)(C)[S@](=O)N1Cc2cc(C(=O)N[C@H]3CCN(Cc4ccccc4)C3)nc(-c3cccc(-c4cccnc4)c3)c2[C@@H]1CCO,nt,nt,nt,5,nt,-1,nt
O=C(C[C@H]1CC[C@H]2[C@@H](COC[C@@H](O)CN2Cc2ccccc2)O1)NCc1ccccc1Cl,-6,nt,nt,-1,nt,13,nt
CCOCCCn1c(C)nc2c[n+](CC(=O)c3ccc4ccccc4c3)cc(Br)c21,37,nt,-2,64*,nt,5,i
Cc1cc(C)c2c(=N)c3ccccc3n(CCCCCCCCn3c4ccccc4c(=N)c4c(C)cc(C)nc43)c2n1,nt,18,6,67*,-3,4,16µM*
C[C@@H]1CN([C@@H](C)CO)S(=O)(=O)c2ccc(Br)cc2O[C@@H]1CN(C)Cc1ccncc1,0,nt,nt,5,nt,1,nt
Cc1ccc(S(=O)(=O)N2CCN(S(=O)(=O)N(C)C)CC2)cc1,3,-4,2,nt,nt,nt,nt
CCOc1cccc2sc(N(CCCN(C)C)C(=O)c3ccc(C(=O)c4ccccc4)cc3)nc12,35,-6,7,52*,-5,4,i
COc1ccc(CN(C)C[C@@H]2Oc3ccc(NC(=O)C4CC4)cc3CC(=O)N([C@H](C)CO)C[C@@H]2C)cc1,-8,nt,nt,-5,nt,-5,nt
O=C(C[C@@H]1C[C@H]2c3cc(NC(=O)C4CCC4)ccc3O[C@H]2[C@H](CO)O1)NCC(F)(F)F,4,nt,nt,6,nt,9,nt
C[C@H]1CN([C@@H](C)CO)C(=O)c2cccc(NC(=O)Nc3ccc(C(F)(F)F)cc3)c2O[C@H]1CN(C)C(=O)Nc1cccc2ccccc12,2,nt,nt,16,nt,2,nt
CN(C)CC(=O)N1C[C@@H]2[C@H](c3ccccc31)[C@H](CO)N2Cc1cc(F)ccc1F,5,nt,nt,-39,nt,-6,nt
CN1CCN(c2ccc(C(CC(N)=O)NC(=O)Cc3cccc4ccccc34)cc2[N+](=O)[O-])CC1 (centres undefined),0,-2,10,56*,-1,5,?
CN(C)CC(=O)N1[C@H](C(=O)NCc2ccccc2F)[C@@H](CO)[C@@H]2Cn3c(cccc3=O)[C@@H]21,nt,nt,nt,3,nt,0,nt
